Test results from BindingDB's records for doi:10.1016/j.bmc.2014.09.025 (Johns Hopkins University, 2014).

Biological target: T1, Mas-related G-protein coupled receptor member X1 (Mus musculus, UniProt Q8CIP3)
T1 sequence (Q8CIP3 whole entry): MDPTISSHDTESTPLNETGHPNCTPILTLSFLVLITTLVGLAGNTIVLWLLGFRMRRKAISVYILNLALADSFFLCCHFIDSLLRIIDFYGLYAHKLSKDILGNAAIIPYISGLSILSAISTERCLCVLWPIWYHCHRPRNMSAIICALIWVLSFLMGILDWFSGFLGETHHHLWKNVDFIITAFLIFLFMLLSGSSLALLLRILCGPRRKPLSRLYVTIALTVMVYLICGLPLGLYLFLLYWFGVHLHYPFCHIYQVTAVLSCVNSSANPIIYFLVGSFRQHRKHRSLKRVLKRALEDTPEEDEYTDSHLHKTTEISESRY
Assay: Agonist activity at mouse MrgC11 transfected in HEK293 cells by FLIPR assay
Method in brief: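 Rodent Mrg receptors were transiently transfected into HEK293 or KNRK cells, which were plated at 25,000 cells/well and imaged 2 days later. Cells were loaded with 2 μM Fluo 4AM and 1% Trypan Red in HBSS for 50 min at 37°C, then held 10 min at room temperature.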

SMILES: N=C(N)Nc1cccc(C(N)C(=O)N[C@@H](Cc2ccccc2)C(N)=O)c1 (stereo partly specified)
- EC50: 31.6 µM
